# Compound activity as filed in PubChem BioAssay.
# An excerpt weighted towards active compounds, which were near 2.1% of everything screened.
# APJ agonist – APJ receptor agonism. activation, % at 20 µM. CHO-K1 APJ PathHunter beta-arrestin, luminescence; 0% DMSO wells, 100% apelin. 330,000 tested, 0.11% active;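 active means activation more than six SD over the plate average, tested at 20 µM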
# Target sequence (P35414 whole entry, looked up): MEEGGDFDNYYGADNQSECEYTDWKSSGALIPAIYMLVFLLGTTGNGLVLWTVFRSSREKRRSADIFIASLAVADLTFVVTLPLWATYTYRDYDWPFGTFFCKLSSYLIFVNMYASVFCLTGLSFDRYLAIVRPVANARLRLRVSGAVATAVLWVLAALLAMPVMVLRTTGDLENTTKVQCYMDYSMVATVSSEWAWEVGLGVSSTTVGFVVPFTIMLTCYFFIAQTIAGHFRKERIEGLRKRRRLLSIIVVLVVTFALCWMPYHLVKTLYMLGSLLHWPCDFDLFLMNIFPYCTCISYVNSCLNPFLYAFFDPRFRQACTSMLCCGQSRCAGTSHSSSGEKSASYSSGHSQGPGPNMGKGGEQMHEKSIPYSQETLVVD
#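 system = engineered CHO-K1 APJ arrestin reporter cells | input = 1000 cells per well | timing = overnight seeding, 90 min compound at 25 °C, 1 h detection | measured by = enzyme-fragment complementation luminescence | read-out = beta-arrestin recruitment to APJ as agonist activity, luminescent signal | control set = negative DMSO alone, positive Apelin-13 at 10 nM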
# CCR6 antagonist – blocks CCL20-driven beta-arrestin recruitment at human CCR6 | P51684 | CHO-K1 CCR6 PathHunter beta-arrestin, luminescence, CCL20-stimulated | inhibition, % at 20 µM | 340,000 tested, 0.49% active | AID 493098;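 active means compounds whose inhibition of the agonist-driven luminescence signal at 20 µM reaches about 50%, limit read from the data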;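 further: cells stimulated with CCL20 at 14 nM final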
# HTR2A ag – mouse HTR2A agonism via beta-arrestin recruitment; AID 624169; 360,000 tested, 0.66% active; activation, % at 7.6 µM; CHO-K1 mHTR2A beta-arrestin complementation, luminescence; percent of 30 µM serotonin response; P35363;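 active means activation above a run cutoff, the mean activation of all tested compounds plus 3 SD, cut at about 14% in these data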
# CXCR6 block – blocks human CXCR6 beta-arrestin recruitment. CHO-K1 PathHunter CXCR6 beta-arrestin, luminescence. inhibition, % at 20 µM. 360,000 tested, 0.36% active. AID 602244; in the data active means inhibition above about 34%, passing the limit was not always enough;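 further: antagonist mode with CXCL16 agonist at 10 nM final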
# APJ antagonist – blocks the human apelin receptor APJ | AID 2521 | inhibition, % at 20 µM | CHO-K1 APJ beta-arrestin complementation, luminescence | P35414 | 330,000 tested, 0.32% active;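 active means inhibition above about 40% at 20 µM, limit read from the data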;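 further: cells challenged with 10 nM apelin-13 agonist together with compound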
# EBI2 block – EBI2 (human) antagonism | P32249 | EBI2 beta-arrestin recruitment, luminescence, 7a,25-OHC stimulated | inhibition, % at 5 µM | 360,000 tested, 0.81% active | AID 651636; in the data active means inhibition above about 38%;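 further: enzyme fragment complementation signal reports receptor beta-arrestin coupling in cells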
# EBI2 antag conf – confirmation of human EBI2 receptor antagonists | shares compounds with EBI2 block | EBI2 beta-arrestin luminescence, 7a,25-OHC antagonism | inhibition, % at 5 µM | 2,400 tested, 29% active;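 active means inhibition of at least 50%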
# EBI2 agonist – counter-screen for EBI2 antagonists: EBI2 agonist activity; shares compounds with EBI2 block; EBI2-expressing cells, agonist mode, luminescence, 60 min; 0% vehicle, 100% 7α,25-dihydroxycholesterol control; activation, % at 5 µM; 2,400 tested, under 10 active; AID 652000;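 active means activation of at least 50%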
# bGal counter – inhibits E. coli beta-galactosidase, counter-screen for EBI2 antagonists; shares compounds with EBI2 block; purified beta-galactosidase, luminescent Galacton Star, 15 min; inhibition, % at 5 µM; 2,400 tested, 1% active; AID 652176;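 active means replicate-average signal at least 3 plate SD below neutral wells, shown as high inhibition, flagging enzyme-inhibiting false positives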;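 further: higher means stronger loss of beta-gal luminescence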
# A number is an active result; – = inactive; · = no result given.
SMILES,APJ agonist,CCR6 antagonist,HTR2A ag,CXCR6 block,APJ antagonist,EBI2 block,EBI2 antag conf,EBI2 agonist,bGal counter
Cc1ccc(NC(=O)C2CCN(S(=O)(=O)c3ccc4c(c3)OCCCO4)CC2)nc1,–,–,–,–,–,–,·,·,·
C=CC[C@@H](CC(=O)N(CCO)Cc1ccccc1)C(=O)N[C@H](COC(=O)[C@@H](CC=C)CC(=O)OC(C)(C)C)C(C)(C)C,–,–,–,–,–,–,·,·,·
Cc1nc2c(OCc3ccc(Cl)cc3Cl)cccn2c1N(C)Cc1cccs1,·,·,–,–,·,42,–,–,–
CCN1CCN(C(=O)/C=C/c2cccc(Cl)c2)CC1,–,–,–,–,–,75.1,–,–,–
CCOc1ccc(NC(=S)Nc2cc(OC)c(Cl)cc2OC)cc1,–,–,–,–,–,65.0,–,–,–
COc1ccc(CCNc2ccncn2)cc1,–,–,–,–,–,–,·,·,·
Nc1cc(C(=O)OCC(=O)Nc2ccc(N3CCOCC3)cc2)ccc1Cl,–,–,–,–,–,–,·,·,·
O=C(/C=C/c1ccco1)N1CCN(C/C=C/c2ccccc2)CC1,–,–,–,–,–,63,–,–,–
O=S(=O)(Nc1ccc(Cl)cn1)c1cccs1,–,–,–,–,–,–,·,·,·
Cn1c(N)c(C(=O)Nc2ccccc2)c(=O)[nH]c1=O,–,–,·,·,–,·,·,·,·
CCOC(=O)c1cnc(SCC(=O)Nc2ccc(N3CCOCC3)c(Cl)c2)nc1N,–,–,–,–,–,–,·,·,·
COC(=O)CC1CC2(C(=O)OC)c3[nH]c4ccccc4c3CCN2C1=O (stereo unspecified),·,·,–,–,·,–,·,·,·
CC1O[C@@H](O[C@H](C)CC[C@@H](C)O)C(O)C[C@H]1O (stereo partly specified),–,–,–,–,–,–,·,·,·
CCCCCn1c(SCc2ccncc2)nc2cc(C(=O)NCc3ccco3)ccc2c1=O,–,–,–,–,–,38,–,–,–
Cc1ccc(C)c(N2CCN(C(=O)CN3C(=S)NC(C)(C)CC3C)CC2)c1 (stereo unspecified),–,–,–,–,–,–,·,·,·
COc1ccc(-n2nc(C(=O)NCC(=O)NCCC3=CCCCC3)c3ccccc3c2=O)c(OC)c1,–,–,–,–,–,–,·,·,·
CC(C)Cn1c(N)c(C(=O)CSc2ncccn2)c(=O)n(C)c1=O,–,–,–,–,–,–,·,·,·
CCCCC(=O)Nc1ccc(C(=O)Nc2nc(CC(=O)OCC)cs2)cc1,–,–,–,–,–,–,·,·,·
COc1ccc(N2CCN(C(=O)c3cc(-c4ccc(F)cc4)[nH]c3C)CC2)cc1,–,–,–,–,–,93,62,–,–
CCc1ccc(N2CC(C(=O)Nc3cc(C)ccc3F)CC2=O)cc1 (stereo unspecified),–,–,–,–,–,53,–,–,–
CCN1CCN(C(=O)/C=C/c2ccc(C(C)C)cc2)CC1,–,–,–,–,–,92.7,86.6,–,–
Cc1ccc(CNC(=O)c2ccc(N3CCC4(CC3)CC(c3ccccc3)=NO4)c(N)c2)cc1,–,–,–,–,–,45,–,–,–
CCC(C)(O)c1cnc(CC(C)C)c(=O)n1O (stereo unspecified),·,·,–,–,·,–,·,·,·
COCCN1C(=O)N(c2ccc(OC)cc2)C(=O)C1CC(=O)Nc1cccc(F)c1 (stereo unspecified),–,–,–,–,–,–,·,·,·
COc1ccc(C(=O)O)cc1S(=O)(=O)NCCc1ccccn1,–,–,–,–,–,–,·,·,·
SMILES,APJ agonist,CCR6 antagonist,HTR2A ag,CXCR6 block,APJ antagonist,EBI2 block,EBI2 antag conf,EBI2 agonist,bGal counter
Cc1ccc(OCC(O)CNS(=O)(=O)c2ccccc2C(=O)N2CCCCC2)cc1 (stereo unspecified),–,–,–,–,–,46.5,–,–,–
O=C(c1cc(-c2cccs2)nn1-c1ccccc1)N1CCN(S(=O)(=O)c2ccccc2)CC1,–,–,–,–,–,–,·,·,·
COc1cccc(C(C[N+](=O)[O-])c2c(C)[nH]n(-c3ccccc3)c2=O)c1 (stereo unspecified),–,–,–,–,–,–,·,·,·
Cc1ccc(/C=C/C(=O)N2CCN(S(=O)(=O)/C=C/c3ccccc3)CC2)o1,–,–,–,–,–,67,–,–,–
CCN(CC)S(=O)(=O)c1ccc(Nc2ccc(-c3ccc4c(c3)OCCO4)nn2)cc1,–,–,–,–,–,48.9,–,–,–
CN(C)S(=O)(=O)c1ccc(Nc2ccc(-c3ccc4c(c3)OCCO4)nn2)cc1,–,–,–,–,–,–,·,·,·
O=C(COc1ccccc1)N1CCN(S(=O)(=O)c2ccc(Br)cc2)CC1,–,–,–,–,–,64.2,–,–,–
C/C=C/C(=O)OCC(=O)Nc1ccc(SC(F)F)cc1,–,–,–,–,–,–,·,·,·
O=C(Cc1cccc(NC(=O)C2CCCN(C(=O)C3CC3)C2)c1)Nc1ccc(C(=O)N2CCOCC2)cc1 (stereo unspecified),·,–,–,–,·,–,·,·,·
CCCC(=O)Nc1c2c(nn1-c1ccc(C)cc1)CS(=O)(=O)C2,–,–,–,–,–,–,·,·,·
O=C(Nc1ccc2c(c1)OCCO2)C(c1ccnc2ccccc12)N1CCN(C/C=C/c2ccccc2)CC1 (stereo unspecified),·,·,–,–,·,49.6,–,–,–
Cc1ccc(NC(=S)N/N=C2/CCCCc3ccccc32)cc1,–,–,–,–,–,–,·,·,·
COC(=O)c1cccc(NC(=O)c2cc3ccccc3o2)c1,–,–,–,–,–,44,–,–,–
OC[C@@H]1CN(Cc2ccc(-c3ccccc3)cc2)C[C@H](n2cnc3c(NC4CC4)ncnc32)O1,·,·,–,–,·,65.3,64.7,–,–
COc1ccc(S(=O)(=O)N2CCN(CCOc3ccc(Br)cc3)CC2)cc1OC,–,–,–,–,–,58.2,–,–,–
COc1ccc(OCC(=O)N2CCN(c3nnc(-c4ccc(C)cc4)c4ccccc34)CC2)cc1,–,–,–,–,–,96,83,–,–
COCOCCn1cc(CN2CCS(=O)(=O)N(Cc3ccc(-c4ccc(Cl)c(Cl)c4)cc3)C(C(C)C)C2=O)nn1 (stereo unspecified),·,·,–,–,·,–,·,·,·
CCCCOC(=O)Nc1nnc(/C=C/c2ccc(OC)cc2)s1,–,–,–,–,–,55,–,–,–
Cc1ccc(OCC(=O)N2CCN(S(=O)(=O)c3ccccc3[N+](=O)[O-])CC2)cc1,–,–,–,–,–,83.7,60.4,–,–
CCNC(=S)N1CCC(C(N)=O)CC1,–,–,–,–,–,–,·,·,·
COc1ccc(OC)c2nc3c(cc12)CCC3,–,–,–,–,–,–,·,·,·
Cc1ccc(N2C(=O)c3cccc4c([N+](=O)[O-])ccc(c34)C2=O)c2cccnc12,–,–,–,–,–,–,·,·,·
